Data set [1] addresses Beta-2 adrenergic receptor (Homo sapiens, UniProt P07550). Description: Displacement of [125I]-cyanopindolol from recombinant human beta-2 adrenergic receptor expressed in CHO cell membranes after 1 hr by scintillation counting analysis.
Data set [2] addresses Beta-1 adrenergic receptor (Homo sapiens, UniProt P08588). Description: Displacement of [125I]-cyanopindolol from recombinant human beta-1 adrenergic receptor expressed in CHO cell membranes after 1 hr by scintillation counting analysis. On the technique in general: Loss of bound radioactivity is the signal in a displacement assay; it reports binding, not function.
The target of data set [3] is T1, Beta-3 adrenergic receptor (Homo sapiens, UniProt P13945). The experiment in a line: Agonist activity at human beta-3 adrenergic receptor expressed in CHO cells assessed as increase in intracellular cAMP accumulation after 30 mins by time-resolved fluorescence assay. In kind it is functional, cell-based. In short, it runs like this: (§1)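 CHO cells stably transfected with cloned β3-AR, harvested after 3 days subculture with enzyme-free dissociation, 6000 cells in HBSS with 5 mM HEPES, 0.1% BSA and 0.6 mM IBMX. Ligand at 10⁻¹⁰ to 10⁻⁵ M final, 30 min room temperature with labeled cAMP antibody; LANCE TR-FRET read after 1 h detection, cAMP from standard curve.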
(Changes in cAMP serve as a functional read-out for many G protein-coupled receptors.)
Target sequence in this assay (P13945 whole entry): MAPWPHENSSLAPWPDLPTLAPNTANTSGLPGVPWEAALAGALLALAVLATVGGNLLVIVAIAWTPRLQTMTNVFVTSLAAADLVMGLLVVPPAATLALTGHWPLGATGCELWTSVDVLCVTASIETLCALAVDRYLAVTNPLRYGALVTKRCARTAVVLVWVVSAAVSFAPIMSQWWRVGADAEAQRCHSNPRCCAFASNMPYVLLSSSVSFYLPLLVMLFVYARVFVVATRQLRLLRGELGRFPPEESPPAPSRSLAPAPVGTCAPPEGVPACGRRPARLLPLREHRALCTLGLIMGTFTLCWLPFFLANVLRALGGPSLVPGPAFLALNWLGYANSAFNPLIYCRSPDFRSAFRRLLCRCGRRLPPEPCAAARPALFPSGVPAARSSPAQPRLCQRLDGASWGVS

Data set [4] concerns the target Voltage-gated inwardly rectifying potassium channel KCNH2 (Homo sapiens, UniProt Q12809). The experiment in a line: Inhibition of human ERG.
The target in data set [5] is T1, Beta-3 adrenergic receptor. Description: Agonist activity at human beta-3 adrenergic receptor expressed in CHO cells assessed as increase in intracellular cAMP accumulation at 10^-10 to 10^-5 M after 30 mins by time-resolved fluorescence assay relative to R-(-)isoproterenol. In kind it is functional, cell-based. In short, it runs like this:
as §1
Target sequence in this assay (P13945 whole entry, looked up): as the sequence (P13945 whole entry) above

Data set [6] can be described thus: Apparent permeability in MDCK2 cells. Particulars: dog, MDCK. In kind it is ADME, cell-based, Canis lupus familiaris, MDCK-II.
The nature of data set [7]: Half life in Sprague-Dawley rat at 1 mg/kg, iv and 2 mg/kg, po. In kind it is ADME, organism-based. Particulars: in vivo.
Data set [8] can be described thus: Fraction unbound in Sprague-Dawley rat plasma at 1 mg/kg, iv and 2 mg/kg, po. In kind it is ADME, organism-based. Particulars: Sprague-Dawley, plasma.
A short description of data set [9]: Oral bioavailability in Sprague-Dawley rat at 2 mg/kg. Particulars: in vivo. In kind it is ADME, organism-based.
A short description of data set [10]: Intrinsic clearance in rat liver microsomes. In kind it is ADME. As to conditions: read-out: CLH. On the technique in general: Liver microsomes are vesicles of endoplasmic reticulum, rich in cytochrome P450 enzymes.
Data set [11] is described as follows: Plasma clearance in Sprague-Dawley rat at 1 mg/kg, iv and 2 mg/kg, po. In kind it is ADME, organism-based.
Data set [12] has as its target Sodium channel protein type 5 subunit alpha (Homo sapiens, UniProt Q14524). Description: Inhibition of human NaV1.5.
Data set [13] has as its target Cytochrome P450 2C9 (Homo sapiens, UniProt P11712). The experiment in a line: Inhibition of CYP2C9 in human liver microsomes assessed as diclofenac alpha'-hydroxylation. In kind it is ADME.
Data set [14] has as its target Sodium-dependent serotonin transporter (Homo sapiens, UniProt P31645). The experiment in a line: Inhibition of human SERT expressed in HEK293 cells incubated for 30 mins prior to fluorescent substrate addition measured after 30 mins by fluorescent dye uptake assay. In kind it is cell-based. In short, it runs like this: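 HEK293 stably expressing human SERT, 20000 cells/well plated overnight at 37 °C, then in HBSS with 20 mM HEPES and 0.1% BSA. Compound added from 100× DMSO stock, 30 min at 37 °C, then fluorescent transporter substrate for 30 more min. Fluorescence read at 440/520 nm, normalized to DMSO (0%) and 10 μM fluoxetine (100%), four-parameter fit for IC50.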

Data set [15] concerns the target Cytochrome P450 3A4 (Homo sapiens, UniProt P08684). The experiment in a line: Inhibition of CYP3A4 in human liver microsomes assessed as testosterone 6beta-hydroxylation. In kind it is ADME.
For data set [16], the target named is Cytochrome P450 2D6 (Homo sapiens, UniProt P10635). The experiment in a line: Inhibition of CYP2D6 in human liver microsomes assessed as dextromethorphan O-demethylation. In kind it is ADME.
For data set [17], the target named is Voltage-dependent L-type calcium channel subunit alpha-1C (Homo sapiens, UniProt Q13936). Description: Displacement of [3H]-diltiazem from human CaV1.2.

Chain of Beta-1 adrenergic receptor (P08588 whole entry): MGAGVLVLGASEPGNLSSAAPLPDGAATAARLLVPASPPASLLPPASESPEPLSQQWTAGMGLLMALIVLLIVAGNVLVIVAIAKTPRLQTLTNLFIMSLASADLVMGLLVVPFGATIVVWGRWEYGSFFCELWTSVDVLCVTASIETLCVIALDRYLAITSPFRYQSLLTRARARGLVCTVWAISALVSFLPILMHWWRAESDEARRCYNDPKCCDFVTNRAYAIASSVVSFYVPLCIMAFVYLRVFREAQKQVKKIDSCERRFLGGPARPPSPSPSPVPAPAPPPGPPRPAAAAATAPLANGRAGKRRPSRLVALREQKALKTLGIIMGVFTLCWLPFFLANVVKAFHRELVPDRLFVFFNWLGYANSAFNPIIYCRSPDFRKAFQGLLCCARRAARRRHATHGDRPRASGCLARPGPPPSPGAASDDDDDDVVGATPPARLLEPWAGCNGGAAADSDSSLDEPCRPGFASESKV
Chain of Beta-2 adrenergic receptor (P07550 whole entry): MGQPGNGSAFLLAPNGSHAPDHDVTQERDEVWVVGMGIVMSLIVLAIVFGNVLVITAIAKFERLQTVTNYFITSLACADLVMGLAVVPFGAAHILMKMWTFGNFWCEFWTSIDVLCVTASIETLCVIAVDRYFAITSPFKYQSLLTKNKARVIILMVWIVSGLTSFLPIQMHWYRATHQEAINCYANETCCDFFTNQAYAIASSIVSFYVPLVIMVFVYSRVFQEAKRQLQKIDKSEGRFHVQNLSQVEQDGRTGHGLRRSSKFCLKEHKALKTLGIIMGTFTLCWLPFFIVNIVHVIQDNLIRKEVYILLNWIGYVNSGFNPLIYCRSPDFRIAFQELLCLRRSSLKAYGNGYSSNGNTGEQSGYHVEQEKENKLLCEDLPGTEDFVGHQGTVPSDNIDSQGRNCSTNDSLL
Chain of Voltage-gated inwardly rectifying potassium channel KCNH2 (Q12809 whole entry): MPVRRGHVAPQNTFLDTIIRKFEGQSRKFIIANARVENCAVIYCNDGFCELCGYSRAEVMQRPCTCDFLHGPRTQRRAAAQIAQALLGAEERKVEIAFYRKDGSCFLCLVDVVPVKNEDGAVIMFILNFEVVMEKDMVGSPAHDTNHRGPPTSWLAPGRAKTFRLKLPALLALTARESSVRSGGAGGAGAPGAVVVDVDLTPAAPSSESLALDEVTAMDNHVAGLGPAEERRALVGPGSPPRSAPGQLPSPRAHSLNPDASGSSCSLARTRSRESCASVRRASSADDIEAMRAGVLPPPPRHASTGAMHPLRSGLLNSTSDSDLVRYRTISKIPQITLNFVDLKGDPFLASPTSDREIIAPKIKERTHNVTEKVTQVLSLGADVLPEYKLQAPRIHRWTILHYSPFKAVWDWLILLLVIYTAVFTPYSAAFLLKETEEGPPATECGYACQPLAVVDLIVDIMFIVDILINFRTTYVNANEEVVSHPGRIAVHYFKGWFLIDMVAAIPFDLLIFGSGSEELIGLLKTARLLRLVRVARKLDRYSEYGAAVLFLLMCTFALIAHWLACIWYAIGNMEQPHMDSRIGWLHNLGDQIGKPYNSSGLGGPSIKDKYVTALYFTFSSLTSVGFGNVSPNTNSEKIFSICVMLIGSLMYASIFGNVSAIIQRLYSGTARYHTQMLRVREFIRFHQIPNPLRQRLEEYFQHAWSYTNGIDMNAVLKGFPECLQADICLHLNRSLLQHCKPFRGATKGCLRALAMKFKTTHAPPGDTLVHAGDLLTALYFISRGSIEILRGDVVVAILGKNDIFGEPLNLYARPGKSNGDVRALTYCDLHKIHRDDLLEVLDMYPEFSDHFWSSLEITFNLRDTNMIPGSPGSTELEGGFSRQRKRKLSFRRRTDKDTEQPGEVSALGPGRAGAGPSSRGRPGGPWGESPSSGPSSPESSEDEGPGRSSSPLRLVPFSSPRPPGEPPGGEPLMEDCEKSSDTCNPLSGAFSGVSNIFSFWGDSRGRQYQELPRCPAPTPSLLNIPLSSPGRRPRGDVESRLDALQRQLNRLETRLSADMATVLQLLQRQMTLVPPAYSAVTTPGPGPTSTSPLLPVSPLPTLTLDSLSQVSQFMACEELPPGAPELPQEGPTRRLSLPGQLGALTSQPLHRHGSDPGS
Chain of Sodium channel protein type 5 subunit alpha (Q14524 whole entry): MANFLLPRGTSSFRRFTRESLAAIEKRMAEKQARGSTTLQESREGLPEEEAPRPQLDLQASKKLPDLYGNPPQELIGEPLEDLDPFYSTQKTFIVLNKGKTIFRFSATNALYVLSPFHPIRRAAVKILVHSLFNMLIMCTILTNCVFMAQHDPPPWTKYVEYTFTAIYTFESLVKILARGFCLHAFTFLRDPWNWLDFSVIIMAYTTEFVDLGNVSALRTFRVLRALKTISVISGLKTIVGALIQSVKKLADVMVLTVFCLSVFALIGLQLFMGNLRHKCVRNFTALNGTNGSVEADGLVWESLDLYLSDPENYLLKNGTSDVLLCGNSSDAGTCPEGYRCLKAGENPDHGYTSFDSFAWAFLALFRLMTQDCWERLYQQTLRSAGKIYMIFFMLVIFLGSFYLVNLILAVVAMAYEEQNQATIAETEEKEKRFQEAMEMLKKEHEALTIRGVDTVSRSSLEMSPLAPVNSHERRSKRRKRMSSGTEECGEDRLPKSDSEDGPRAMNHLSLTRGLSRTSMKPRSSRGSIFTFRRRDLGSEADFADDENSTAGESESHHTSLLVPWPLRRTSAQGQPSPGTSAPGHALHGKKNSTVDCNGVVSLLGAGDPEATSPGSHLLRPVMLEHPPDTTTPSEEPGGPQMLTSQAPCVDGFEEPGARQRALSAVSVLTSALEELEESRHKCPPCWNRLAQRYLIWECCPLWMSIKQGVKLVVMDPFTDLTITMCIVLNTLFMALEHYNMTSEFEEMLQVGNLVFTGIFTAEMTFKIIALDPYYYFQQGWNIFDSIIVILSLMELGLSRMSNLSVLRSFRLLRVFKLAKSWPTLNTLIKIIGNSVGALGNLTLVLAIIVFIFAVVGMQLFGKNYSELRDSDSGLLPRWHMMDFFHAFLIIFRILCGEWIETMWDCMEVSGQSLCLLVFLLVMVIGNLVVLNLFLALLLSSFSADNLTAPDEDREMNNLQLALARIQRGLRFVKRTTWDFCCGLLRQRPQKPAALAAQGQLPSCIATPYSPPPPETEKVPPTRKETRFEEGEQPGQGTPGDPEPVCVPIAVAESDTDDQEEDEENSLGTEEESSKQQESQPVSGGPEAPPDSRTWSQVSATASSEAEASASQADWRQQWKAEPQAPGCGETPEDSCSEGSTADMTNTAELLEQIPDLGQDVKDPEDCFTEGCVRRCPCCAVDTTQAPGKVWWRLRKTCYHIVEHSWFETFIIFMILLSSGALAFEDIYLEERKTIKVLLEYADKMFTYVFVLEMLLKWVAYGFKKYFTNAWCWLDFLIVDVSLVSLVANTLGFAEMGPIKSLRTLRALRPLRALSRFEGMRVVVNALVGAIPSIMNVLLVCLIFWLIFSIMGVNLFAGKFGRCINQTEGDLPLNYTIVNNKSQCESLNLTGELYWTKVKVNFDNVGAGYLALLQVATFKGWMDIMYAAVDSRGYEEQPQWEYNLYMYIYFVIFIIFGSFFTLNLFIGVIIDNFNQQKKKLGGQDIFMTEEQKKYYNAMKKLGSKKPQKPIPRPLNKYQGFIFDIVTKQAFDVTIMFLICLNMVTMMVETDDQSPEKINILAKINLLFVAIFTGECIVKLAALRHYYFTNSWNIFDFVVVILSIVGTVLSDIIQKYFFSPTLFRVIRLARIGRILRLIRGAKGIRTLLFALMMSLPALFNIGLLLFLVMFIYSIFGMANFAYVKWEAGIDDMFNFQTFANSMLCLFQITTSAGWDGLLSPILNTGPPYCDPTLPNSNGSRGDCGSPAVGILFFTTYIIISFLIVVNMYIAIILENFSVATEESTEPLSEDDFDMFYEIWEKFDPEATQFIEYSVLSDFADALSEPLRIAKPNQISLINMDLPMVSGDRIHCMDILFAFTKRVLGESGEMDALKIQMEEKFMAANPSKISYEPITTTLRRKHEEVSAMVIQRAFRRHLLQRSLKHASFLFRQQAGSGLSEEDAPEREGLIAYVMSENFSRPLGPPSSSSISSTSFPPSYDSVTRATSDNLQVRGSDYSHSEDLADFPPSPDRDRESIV
Chain of Cytochrome P450 3A4 (P08684 whole entry): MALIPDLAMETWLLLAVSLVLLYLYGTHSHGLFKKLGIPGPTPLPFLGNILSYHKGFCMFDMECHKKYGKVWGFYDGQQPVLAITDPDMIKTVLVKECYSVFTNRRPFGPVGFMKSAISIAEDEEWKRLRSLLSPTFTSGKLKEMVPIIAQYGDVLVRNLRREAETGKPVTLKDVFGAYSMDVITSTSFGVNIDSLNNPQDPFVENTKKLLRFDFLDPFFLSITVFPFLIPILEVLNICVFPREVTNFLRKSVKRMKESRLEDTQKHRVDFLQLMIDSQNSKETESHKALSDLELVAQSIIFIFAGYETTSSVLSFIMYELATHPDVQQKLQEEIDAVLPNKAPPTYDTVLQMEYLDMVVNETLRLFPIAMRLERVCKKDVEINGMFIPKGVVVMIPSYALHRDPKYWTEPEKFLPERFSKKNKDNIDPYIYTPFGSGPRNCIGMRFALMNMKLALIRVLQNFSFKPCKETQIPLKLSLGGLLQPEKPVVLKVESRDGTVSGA

As a reminder, the IC50 is the concentration that inhibits the measured activity by half. The term EC50 denotes the midpoint of the concentration-response curve. On to `Nc1nc2c(s1)CC[C@H]2C(=O)Nc1ccc(C[C@@H]2CC[C@H]([C@H](O)c3cccc(F)c3)N2)cc1`, for which the IC50 is greater than 20 µM in data set [1], greater than 20 µM in [2] and 4 µM in [4]. In addition, the concentration giving a half-maximal response (EC50) in data set [3] is 0.04 nM. In [5], the Activity amounted to 94%.
As usually defined, the Papp is the rate of passage across a membrane or cell layer, normalised by area and donor concentration. In general, half-life refers to the time needed for the level to fall by half in the phase considered. Lower therefore signals fast loss. Broadly, the fraction unbound is the share of the substance not bound to proteins or other matrix. Lower therefore signals extensive binding. A word on the bioavailability: it is dose-corrected exposure relative to a reference, in per cent. Read a low bioavailability as poor availability. On to `O=C(Nc1ccc(C[C@@H]2CC[C@H]([C@H](O)c3ccccc3)N2)cc1)[C@@H]1CCc2scnc21`, for which the IC50 in data set [1] and in data set [2] was greater than 20 µM throughout. Moreover, in data set [6], the apparent permeability coefficient (Papp) is 240 nm/s. The same compound had a half-life in data set [7] of 1 h. For the same compound, the fraction unbound in [8] amounted to 0.1. This compound also gave a bioavailability in data set [9] of 12%. In addition, the CLint scaled in data set [10] came out at 4.08 L/h/kg. Moreover, the 50% effective concentration (EC50) in [3] was determined as 0.64 nM. This compound also gave a clearance in data set [11] of 4.8 L/h/kg. Besides, the Activity in data set [5] came to 101%.
For `Nc1nc2c(s1)CC[C@H]2C(=O)Nc1ccc(C[C@@H]2CC[C@H]([C@H](O)c3ccc(F)cc3)N2)cc1`, the figures for the IC50 in data set [1], in data set [2] and in data set [4] were greater than 20 µM, greater than 20 µM and 5.6 µM, respectively. In data set [3], the EC50 came to 0.13 nM. Further, the Activity in data set [5] was 72%.
`Cc1nc2c(s1)CC[C@H]2C(=O)Nc1ccc(C[C@@H]2CC[C@H]([C@H](O)c3ccccc3)N2)cc1`: the IC50 in [1] and in [2] was greater than 20 µM throughout. In data set [6], the Papp stood at 260 nm/s. In addition, the half-life in data set [7] was 1 h. The compound also registered a fraction unbound in data set [8] of 0.05. For the same compound, in [9], the bioavailability worked out at 6%. In addition, the CLint scaled in data set [10] came out at 8.1 L/h/kg. In data set [3], the EC50 was found to be 0.48 nM. The compound further displayed a clearance in data set [11] of 5.22 L/h/kg. For the same compound, the Activity in data set [5] came out at 96%.
`C[C@@H](C(=O)Nc1ccc(C[C@@H]2CC[C@H]([C@H](O)c3cccnc3)N2)cc1)n1cccn1`: the half-inhibitory concentration (IC50) in [1] and in data set [2] was greater than 20 µM each time. For the same compound, the half-life in data set [7] is 2 h. Besides, in data set [9], the bioavailability was 29%. For the same compound, the half-maximal effective concentration (EC50) in [3] came out at 16.7 nM. Further, in [11], the clearance is 2.04 L/h/kg. For the same compound, the Activity in data set [5] amounted to 102%.
Consider `Nc1nc(CC(=O)Nc2ccc(C[C@@H]3CCC([C@H](O)c4ccccc4)N3)cc2)cs1` (single isomer, unassigned), for which the IC50 in data set [1] is greater than 20 µM; in data set [12], greater than 30 µM; in data set [13], greater than 100 µM; in data set [2], greater than 20 µM; in data set [14] it was 1.61 µM; in data set [15] it was greater than 100 µM. In addition, the IC50 was determined as 2.2 µM in data set [16] and 8.2 µM in [17]. Also, the Papp in data set [6] came out at 50 nm/s. This compound also showed a half-life in [7] of 8 h. The compound further came in with a free fraction (fraction unbound) in data set [8] of 0.06. Further, the CLint scaled in data set [10] worked out at 2.28 L/h/kg. This compound gave a clearance in [11] of 0.66 L/h/kg. The Activity in [5] turned out to be 92%.
Consider `Nc1nc2c(s1)CCC[C@H]2C(=O)Nc1ccc(C[C@@H]2CC[C@H]([C@H](O)c3ccccc3)N2)cc1`, for which the IC50 in data set [1] and in data set [2] was greater than 20 µM in each case. Further, in data set [6], the Papp worked out at 50 nm/s. The compound further had a half-life in [7] of 3 h. The same compound had a free fraction (fraction unbound) in data set [8] of 0.14. The same compound returned a bioavailability in data set [9] of 0%. The CLint scaled in data set [10] turned out to be 3.78 L/h/kg. In [3], the EC50 amounted to 0.21 nM. The same compound displayed a clearance in [11] of 11.1 L/h/kg. Also, in data set [5], the Activity amounted to 103%.

The record behind these values is ChEMBL document CHEMBL3124772, “Design, synthesis, and evaluation of conformationally restricted acetanilides as potent and selective β3 adrenergic receptor agonists for the treatment of overactive bladder” (J Med Chem, 2014).
